Reference: ChEMBL document CHEMBL5724801, “EUbOPEN Chemogenomics Library - Multiplex” (2024)
Several values for one entry are separate records, joined by “and”; a condition that tells them apart may be missing. Identical values can stand only once.

Tests used:
Assay type in all cases: toxicity, cell-based
[1] = tested on: Fibroblast; test: Multiplex assay against human fibroblast
In short: (§1)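 Tubulin, mitochondrial-mass and membrane-permeability phenotypes are per cents of healthy-nucleus cells. Cells were gated by CellPathfinder machine learning into Hoechst high-intensity objects or normal cells, normal cells into healthy, pyknosed or fragmented nuclei, and pyknosed cells into mitotic or apoptotic. Before that, live cells stained at seeding with Hoechst33342, BioTracker Green Microtubule Cytoskeleton Dye, MitoTracker Red and Annexin V Alexa Fluor 680 were imaged on a CQ1 microscope at 37°C and 5% CO2 after compound addition.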

[2] = tested on: HEK-293T; test: Multiplex assay against HEK293T; conditions: human; in short: as §1
[3] = tested on: U2OS; test: Multiplex assay against U2OS; conditions: human; in short: as §1
[4] = 12 h, 1 µM, compound concentration 1 uM
[5] = 12 h, 10 µM, compound concentration 10 uM
[6] = 24 h, 1 µM, compound concentration 1 uM
[7] = 24 h, 10 µM, compound concentration 10 uM
[8] = 48 h, 1 µM, compound concentration 1 uM
[9] = 48 h, 10 µM, compound concentration 10 uM

## Cc1ccccc1C(=O)Nc1ccc(C(=O)N2CCCC(N(C)C)c3ccccc32)cc1.Cl (stereo unspecified)
[1]; [4]
  Population Apoptotic (%): 52% and 36%
  Population Fragmented Nuclei (%): 16% and 22%
  Population Healthy Nuclei (%): 71% and 55%
  Population Hoechst High Intensity Objects (%): 0% and 1%
  Population Membrane Permeable-Phenotype (%): 0% and 10%
  Population Mitochondria Different-Phenotype (%): 5% and 3%
  Population Mitotic Cells (%): 47% and 63%
  Population Normal (%): 100% and 98%
  Population Pyknosed Nuclei (%): 12% and 21%
  Population Tubulin-Different-Phenotype (%): 31% and 45%
  Total Cell Count: 167 and 155
[1]; [5]
  Population Apoptotic (%): 58% and 45%
  Population Fragmented Nuclei (%): 26% and 29%
  Population Healthy Nuclei (%): 50% and 47%
  Population Hoechst High Intensity Objects (%): 1% and 4%
  Population Membrane Permeable-Phenotype (%): 1% and 4%
  Population Mitochondria Different-Phenotype (%): 12%
  Population Mitotic Cells (%): 41% and 54%
  Population Normal (%): 98% and 95%
  Population Pyknosed Nuclei (%): 22% and 23%
  Population Tubulin-Different-Phenotype (%): 70% and 61%
  Total Cell Count: 108 and 109
[1]; [6]
  Population Apoptotic (%): 38% and 43%
  Population Fragmented Nuclei (%): 15% and 28%
  Population Healthy Nuclei (%): 76% and 49%
  Population Hoechst High Intensity Objects (%): 1% and 5%
  Population Membrane Permeable-Phenotype (%): 0% and 8%
  Population Mitochondria Different-Phenotype (%): 8% and 2%
  Population Mitotic Cells (%): 61% and 56%
  Population Normal (%): 98% and 94%
  Population Pyknosed Nuclei (%): 8% and 21%
  Population Tubulin-Different-Phenotype (%): 30% and 50%
  Total Cell Count: 160 and 157
[1]; [7]
  Population Apoptotic (%): 58% and 57%
  Population Fragmented Nuclei (%): 30% and 37%
  Population Healthy Nuclei (%): 58% and 42%
  Population Hoechst High Intensity Objects (%): 1% and 4%
  Population Membrane Permeable-Phenotype (%): 0% and 9%
  Population Mitochondria Different-Phenotype (%): 12% and 11%
  Population Mitotic Cells (%): 41% and 42%
  Population Normal (%): 98% and 95%
  Population Pyknosed Nuclei (%): 11% and 20%
  Population Tubulin-Different-Phenotype (%): 68% and 72%
  Total Cell Count: 111 and 107
[1]; [8]
  Population Apoptotic (%): 33% and 53%
  Population Fragmented Nuclei (%): 13% and 32%
  Population Healthy Nuclei (%): 79% and 50%
  Population Hoechst High Intensity Objects (%): 3%
  Population Membrane Permeable-Phenotype (%): 0% and 8%
  Population Mitochondria Different-Phenotype (%): 4% and 5%
  Population Mitotic Cells (%): 66% and 46%
  Population Normal (%): 96%
  Population Pyknosed Nuclei (%): 7% and 17%
  Population Tubulin-Different-Phenotype (%): 28% and 54%
  Total Cell Count: 158 and 155
[1]; [9]
  Population Apoptotic (%): 91% and 73%
  Population Fragmented Nuclei (%): 24% and 43%
  Population Healthy Nuclei (%): 60% and 43%
  Population Hoechst High Intensity Objects (%): 7% and 3%
  Population Membrane Permeable-Phenotype (%): 0% and 8%
  Population Mitochondria Different-Phenotype (%): 12% and 14%
  Population Normal (%): 92% and 96%
  Population Pyknosed Nuclei (%): 14% and 13%
  Population Tubulin-Different-Phenotype (%): 51% and 70%
  Total Cell Count: 88 and 113
[2]; [4]
  Population Apoptotic (%): 18% and 53%
  Population Fragmented Nuclei (%): 6% and 5%
  Population Healthy Nuclei (%): 80% and 79%
  Population Hoechst High Intensity Objects (%): 8% and 6%
  Population Membrane Permeable-Phenotype (%): 0%
  Population Mitochondria Different-Phenotype (%): 51% and 72%
  Population Mitotic Cells (%): 81% and 46%
  Population Normal (%): 91% and 93%
  Population Pyknosed Nuclei (%): 12% and 14%
  Population Tubulin-Different-Phenotype (%): 33% and 29%
  Total Cell Count: 519 and 412
[2]; [5]
  Population Apoptotic (%): 53% and 64%
  Population Fragmented Nuclei (%): 6% and 8%
  Population Healthy Nuclei (%): 70% and 72%
  Population Hoechst High Intensity Objects (%): 8% and 15%
  Population Membrane Permeable-Phenotype (%): 0%
  Population Mitochondria Different-Phenotype (%): 74% and 82%
  Population Mitotic Cells (%): 46% and 35%
  Population Normal (%): 91% and 84%
  Population Pyknosed Nuclei (%): 22% and 18%
  Population Tubulin-Different-Phenotype (%): 60% and 61%
  Total Cell Count: 233 and 285
[2]; [6]
  Population Apoptotic (%): 31% and 30%
  Population Fragmented Nuclei (%): 11% and 5%
  Population Healthy Nuclei (%): 79% and 83%
  Population Hoechst High Intensity Objects (%): 5% and 4%
  Population Membrane Permeable-Phenotype (%): 0%
  Population Mitochondria Different-Phenotype (%): 28% and 52%
  Population Mitotic Cells (%): 68% and 69%
  Population Normal (%): 94% and 95%
  Population Pyknosed Nuclei (%): 8% and 11%
  Population Tubulin-Different-Phenotype (%): 17% and 19%
  Total Cell Count: 727 and 567
[2]; [7]
  Population Apoptotic (%): 41% and 44%
  Population Fragmented Nuclei (%): 8% and 7%
  Population Healthy Nuclei (%): 70% and 73%
  Population Hoechst High Intensity Objects (%): 7% and 14%
  Population Membrane Permeable-Phenotype (%): 0%
  Population Mitochondria Different-Phenotype (%): 71% and 83%
  Population Mitotic Cells (%): 58% and 55%
  Population Normal (%): 92% and 85%
  Population Pyknosed Nuclei (%): 21% and 18%
  Population Tubulin-Different-Phenotype (%): 46%
  Total Cell Count: 268 and 285
[2]; [8]
  Population Apoptotic (%): 13% and 34%
  Population Fragmented Nuclei (%): 13% and 10%
  Population Healthy Nuclei (%): 78% and 82%
  Population Hoechst High Intensity Objects (%): 2% and 4%
  Population Membrane Permeable-Phenotype (%): 1% and 0%
  Population Mitochondria Different-Phenotype (%): 24% and 30%
  Population Mitotic Cells (%): 86% and 65%
  Population Normal (%): 97% and 95%
  Population Pyknosed Nuclei (%): 8% and 6%
  Population Tubulin-Different-Phenotype (%): 17% and 14%
  Total Cell Count: 1095 and 722
[2]; [9]
  Population Apoptotic (%): 55% and 63%
  Population Fragmented Nuclei (%): 10% and 9%
  Population Healthy Nuclei (%): 69% and 77%
  Population Hoechst High Intensity Objects (%): 6%
  Population Membrane Permeable-Phenotype (%): 0%
  Population Mitochondria Different-Phenotype (%): 69% and 72%
  Population Mitotic Cells (%): 44% and 36%
  Population Normal (%): 93%
  Population Pyknosed Nuclei (%): 20% and 12%
  Population Tubulin-Different-Phenotype (%): 49% and 41%
  Total Cell Count: 283 and 314
[3]; [4]
  Population Apoptotic (%): 91% and 77%
  Population Fragmented Nuclei (%): 20% and 14%
  Population Healthy Nuclei (%): 70% and 79%
  Population Hoechst High Intensity Objects (%): 1%
  Population Membrane Permeable-Phenotype (%): 5% and 4%
  Population Mitochondria Different-Phenotype (%): 3% and 5%
  Population Mitotic Cells (%): 8% and 22%
  Population Normal (%): 98%
  Population Pyknosed Nuclei (%): 8% and 5%
  Population Tubulin-Different-Phenotype (%): 4% and 1%
  Total Cell Count: 282 and 157
[3]; [5]
  Population Apoptotic (%): 59% and 56%
  Population Fragmented Nuclei (%): 18%
  Population Healthy Nuclei (%): 55% and 62%
  Population Hoechst High Intensity Objects (%): 4% and 1%
  Population Membrane Permeable-Phenotype (%): 14% and 15%
  Population Mitochondria Different-Phenotype (%): 11% and 25%
  Population Mitotic Cells (%): 40% and 43%
  Population Normal (%): 95% and 98%
  Population Pyknosed Nuclei (%): 25% and 19%
  Population Tubulin-Different-Phenotype (%): 8% and 15%
  Total Cell Count: 213 and 83
[3]; [6]
  Population Apoptotic (%): 88% and 66%
  Population Fragmented Nuclei (%): 18% and 13%
  Population Healthy Nuclei (%): 70% and 77%
  Population Hoechst High Intensity Objects (%): 0% and 1%
  Population Membrane Permeable-Phenotype (%): 6% and 5%
  Population Mitochondria Different-Phenotype (%): 3% and 4%
  Population Mitotic Cells (%): 11% and 33%
  Population Normal (%): 99% and 98%
  Population Pyknosed Nuclei (%): 10% and 9%
  Population Tubulin-Different-Phenotype (%): 4% and 3%
  Total Cell Count: 333 and 192
[3]; [7]
  Population Apoptotic (%): 71% and 46%
  Population Fragmented Nuclei (%): 16% and 27%
  Population Healthy Nuclei (%): 51% and 53%
  Population Hoechst High Intensity Objects (%): 4% and 5%
  Population Membrane Permeable-Phenotype (%): 16% and 18%
  Population Mitochondria Different-Phenotype (%): 14% and 18%
  Population Mitotic Cells (%): 28% and 53%
  Population Normal (%): 95% and 94%
  Population Pyknosed Nuclei (%): 31% and 18%
  Population Tubulin-Different-Phenotype (%): 6% and 18%
  Total Cell Count: 211 and 73
[3]; [8]
  Population Apoptotic (%): 85% and 83%
  Population Fragmented Nuclei (%): 14% and 15%
  Population Healthy Nuclei (%): 71% and 72%
  Population Hoechst High Intensity Objects (%): 1%
  Population Membrane Permeable-Phenotype (%): 5% and 7%
  Population Mitochondria Different-Phenotype (%): 3% and 5%
  Population Mitotic Cells (%): 14% and 16%
  Population Normal (%): 98%
  Population Pyknosed Nuclei (%): 13% and 12%
  Population Tubulin-Different-Phenotype (%): 3% and 4%
  Total Cell Count: 414 and 248
[3]; [9]
  Population Apoptotic (%): 71% and 84%
  Population Fragmented Nuclei (%): 28%
  Population Healthy Nuclei (%): 43% and 42%
  Population Hoechst High Intensity Objects (%): 8%
  Population Membrane Permeable-Phenotype (%): 17% and 11%
  Population Mitotic Cells (%): 28% and 16%
  Population Normal (%): 91%
  Population Pyknosed Nuclei (%): 28% and 29%
  Population Tubulin-Different-Phenotype (%): 7% and 13%
  Total Cell Count: 206 and 93
